Results of several laboratories.
Lines come from different studies, so protocols differ.
Target: Homeodomain-interacting protein kinase 1 (HIPK1, Homo sapiens, UniProt Q86Z02)
Effect on: enzyme activity
Mode: inhibitor

Compound | method | tested at | remaining activity
O=C(O)c1ccc2c(c1)nc(NCCc1cccc(F)c1)c1ncncc12 | radiometric | 1 µM | 15%
CCCOc1ccc(OC)c(F)c1C(=O)c1ccc(C(=O)N[C@@H]2CNC[C@H]2NC(=O)c2ccc3[nH]ncc3c2)cc1 | – | 10 µM | 97%
CC(C)(O)[C@H]1CC[C@H](Nc2ccc3ncc(-c4cccc(C(F)(F)F)c4)n3n2)CC1 | – | 1 µM | 83.9%
Cc1ccc(C(=O)Nc2ccc(CN3CCN(C)CC3)c(C(F)(F)F)c2)cc1C#Cc1cnc2cccnn12 | – | 23.5 nM | 86%
Cn1c(=O)n(-c2ccc(C(C)(C)C#N)cc2)c2c3cc(-c4cnc5ccccc5c4)ccc3ncc21 | – | 10 µM | 89%
N#Cc1cccc(Nc2nc3cc(C(=O)O)ccc3c3cnccc23)c1 | radiometric | 1 µM | 5%
O=C(Nc1cnn(-c2csc(C(=O)NC3COC3)c2)c1)Nc1ccccc1Cl | – | 5 µM | 96.3%
COc1cc(Cl)c(C(=O)N[C@@H](CN[C@H]2CC[C@@H](N)CC2)Cc2ccc(C#N)cc2)cc1-c1ccc(CN[C@H](C)c2ccc(C)cc2)o1 | – | 1 µM | 101%
CCN(CC)c1ccc(C2=NNC(=O)CC2C)cc1[N+](=O)[O-] (stereo not shown) | – | 10 µM | 132%
O=C(O)c1ccc2c(c1)nc(NCc1ccccc1)c1ncncc12 | radiometric | 1 µM | 70%
O=C(Nc1cnn(-c2csc(C(=O)NC3COC3)c2)c1)Nc1c(F)cccc1Cl | – | 5 µM | 91.7%
CC(C)(C)c1nc2c(s1)c1nc(N)ncc1c1ccc(NS(=O)(=O)c3c(F)cccc3F)c(F)c12 | radiometric | 1 µM | 81%
Oc1cccc(-c2nc(N3CCOCC3)c3oc4ncccc4c3n2)c1 | – | 10 µM | 63%
O=C(O)c1ccc2c(c1)nc(Nc1ccc(Cl)cc1)c1ncncc12 | radiometric | 1 µM | 4%
Cc1cnc(NC2CCOCC2)nc1-n1cnc(C(=O)NC(CN)c2cc(F)cc(Cl)c2)c1 (stereo not shown) | radiometric | 1 µM | 87%
O=C(O)c1ccc2c(c1)nc(Nc1ccccc1Cl)c1ncncc12 | radiometric | 1 µM | 13%
COc1cc(Nc2cnc(C#N)c(O[C@H](C)CN(C)C)n2)ncc1-c1cnn(C)c1 | radiometric | 10 µM | 107%
O=C(O)c1ccc2c(c1)nc(Nc1cccc(F)c1)c1ccncc12 | radiometric | 1 µM | 6%
CC(C)(C)c1nc(-c2cccc(NS(=O)(=O)c3c(F)cccc3F)c2F)c(-c2ccnc(N)n2)s1 | radiometric | 1 µM | 87%
